Measurements: ChEMBL document CHEMBL4011649 (J Med Chem, 2017)
Active and inactive are the calls of the source. The rule behind the calls is not given here.

Experiments:
Mus musculus [1] = assay: Antipsychotic activity in PCP-induced hyperactivity C57BL/6J mouse model assessed as reduction in PCP-induced hyper-locomotion at 3 mg/kg, ip preincubated for 15 mins followed by PCP addition measured after 60 mins; format: functional, organism-based
Method in brief: (§1)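 Male C57BL/6J mice, 9–10 weeks old. […] PCP 5 mg/kg followed, with activity recorded a further 60 min. Read-out was total distance from infrared beam breaks, analysed by one-way ANOVA.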

Mus musculus [2] = assay: Toxicity in C57BL/6J mouse assessed as reduction in baseline locomotive activity at 3 mg/kg, ip after 15 mins; format: organism-based; conditions: in vivo
Mus musculus [3] = assay: Antipsychotic activity in AMPH-induced hyperactivity C57BL/6J mouse model assessed as reduction in amphetamine-induced hyper-locomotion at 3 mg/kg, ip preincubated for 15 mins followed by AMPH addition measured after 90 mins; format: functional, organism-based
5-HT2A receptor [4] = molecular target: 5-HT2A receptor (Rattus norvegicus, UniProt P14842); assay: Agonist activity at rat 5-HT2A receptor expressed in African clawed frog oocytes assessed as increase in current amplitude relative to 5-HT; format: cell-based; conditions: African clawed frog oocytes expressing rat 5-HT2A receptor
Chain of 5-HT2A receptor (Rattus norvegicus, UniProt P14842) (P14842 whole entry): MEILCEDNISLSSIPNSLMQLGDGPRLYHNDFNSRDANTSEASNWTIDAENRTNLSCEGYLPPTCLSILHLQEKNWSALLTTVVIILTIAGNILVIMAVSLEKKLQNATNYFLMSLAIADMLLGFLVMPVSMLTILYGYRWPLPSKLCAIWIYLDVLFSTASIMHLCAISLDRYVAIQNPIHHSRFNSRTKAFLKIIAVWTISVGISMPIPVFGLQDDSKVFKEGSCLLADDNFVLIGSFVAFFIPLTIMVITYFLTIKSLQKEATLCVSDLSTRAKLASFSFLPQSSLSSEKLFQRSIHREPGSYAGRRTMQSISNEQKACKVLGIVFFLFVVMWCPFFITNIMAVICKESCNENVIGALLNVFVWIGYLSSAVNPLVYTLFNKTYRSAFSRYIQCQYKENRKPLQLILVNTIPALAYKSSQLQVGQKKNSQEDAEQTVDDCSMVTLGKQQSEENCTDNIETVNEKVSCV

[5] = molecular target: T1, 5-hydroxytryptamine receptor 2C (Rattus norvegicus, UniProt P08909); assay: Agonist activity at rat 5-HT2C receptor expressed in African clawed frog oocytes assessed as increase in current amplitude; format: cell-based
T1 sequence (P08909 whole entry): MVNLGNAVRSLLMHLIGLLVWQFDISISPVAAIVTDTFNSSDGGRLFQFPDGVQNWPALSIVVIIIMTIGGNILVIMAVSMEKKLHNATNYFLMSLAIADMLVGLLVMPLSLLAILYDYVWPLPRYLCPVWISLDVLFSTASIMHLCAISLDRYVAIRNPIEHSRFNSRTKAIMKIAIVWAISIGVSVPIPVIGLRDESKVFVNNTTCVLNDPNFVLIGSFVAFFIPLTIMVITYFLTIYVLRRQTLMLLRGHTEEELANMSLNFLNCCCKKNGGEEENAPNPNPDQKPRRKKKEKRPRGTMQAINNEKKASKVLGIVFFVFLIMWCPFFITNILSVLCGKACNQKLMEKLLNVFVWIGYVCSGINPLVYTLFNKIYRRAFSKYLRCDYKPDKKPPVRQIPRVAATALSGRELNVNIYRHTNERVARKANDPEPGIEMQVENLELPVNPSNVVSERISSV

CYP2D6 = CYP2D6 (Homo sapiens, UniProt P10635); assay: in vitro; conditions: liver microsomes, probe dextromethorphan
Chain of CYP2D6 (P10635 whole entry): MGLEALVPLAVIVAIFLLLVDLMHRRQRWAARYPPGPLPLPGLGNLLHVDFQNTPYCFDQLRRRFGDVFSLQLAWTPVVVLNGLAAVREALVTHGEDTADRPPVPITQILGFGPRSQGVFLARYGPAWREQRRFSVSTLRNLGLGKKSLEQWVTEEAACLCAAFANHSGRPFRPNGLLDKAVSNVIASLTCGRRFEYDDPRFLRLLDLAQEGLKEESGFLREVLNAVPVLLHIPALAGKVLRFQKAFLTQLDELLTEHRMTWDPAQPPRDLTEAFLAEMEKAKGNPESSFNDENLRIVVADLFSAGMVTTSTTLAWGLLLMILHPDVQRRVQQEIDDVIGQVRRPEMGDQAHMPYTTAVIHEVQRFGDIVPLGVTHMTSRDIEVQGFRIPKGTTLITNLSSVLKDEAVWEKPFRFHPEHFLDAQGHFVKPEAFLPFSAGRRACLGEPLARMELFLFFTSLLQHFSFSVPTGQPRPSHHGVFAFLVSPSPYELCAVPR

[6] = molecular target: Voltage-gated inwardly rectifying potassium channel KCNH2 (Homo sapiens, UniProt Q12809); assay: Inhibition of human ERG expressed in CHO cells by automated patch-clamp assay; format: cell-based
Chain of Voltage-gated inwardly rectifying potassium channel KCNH2 (Q12809 whole entry): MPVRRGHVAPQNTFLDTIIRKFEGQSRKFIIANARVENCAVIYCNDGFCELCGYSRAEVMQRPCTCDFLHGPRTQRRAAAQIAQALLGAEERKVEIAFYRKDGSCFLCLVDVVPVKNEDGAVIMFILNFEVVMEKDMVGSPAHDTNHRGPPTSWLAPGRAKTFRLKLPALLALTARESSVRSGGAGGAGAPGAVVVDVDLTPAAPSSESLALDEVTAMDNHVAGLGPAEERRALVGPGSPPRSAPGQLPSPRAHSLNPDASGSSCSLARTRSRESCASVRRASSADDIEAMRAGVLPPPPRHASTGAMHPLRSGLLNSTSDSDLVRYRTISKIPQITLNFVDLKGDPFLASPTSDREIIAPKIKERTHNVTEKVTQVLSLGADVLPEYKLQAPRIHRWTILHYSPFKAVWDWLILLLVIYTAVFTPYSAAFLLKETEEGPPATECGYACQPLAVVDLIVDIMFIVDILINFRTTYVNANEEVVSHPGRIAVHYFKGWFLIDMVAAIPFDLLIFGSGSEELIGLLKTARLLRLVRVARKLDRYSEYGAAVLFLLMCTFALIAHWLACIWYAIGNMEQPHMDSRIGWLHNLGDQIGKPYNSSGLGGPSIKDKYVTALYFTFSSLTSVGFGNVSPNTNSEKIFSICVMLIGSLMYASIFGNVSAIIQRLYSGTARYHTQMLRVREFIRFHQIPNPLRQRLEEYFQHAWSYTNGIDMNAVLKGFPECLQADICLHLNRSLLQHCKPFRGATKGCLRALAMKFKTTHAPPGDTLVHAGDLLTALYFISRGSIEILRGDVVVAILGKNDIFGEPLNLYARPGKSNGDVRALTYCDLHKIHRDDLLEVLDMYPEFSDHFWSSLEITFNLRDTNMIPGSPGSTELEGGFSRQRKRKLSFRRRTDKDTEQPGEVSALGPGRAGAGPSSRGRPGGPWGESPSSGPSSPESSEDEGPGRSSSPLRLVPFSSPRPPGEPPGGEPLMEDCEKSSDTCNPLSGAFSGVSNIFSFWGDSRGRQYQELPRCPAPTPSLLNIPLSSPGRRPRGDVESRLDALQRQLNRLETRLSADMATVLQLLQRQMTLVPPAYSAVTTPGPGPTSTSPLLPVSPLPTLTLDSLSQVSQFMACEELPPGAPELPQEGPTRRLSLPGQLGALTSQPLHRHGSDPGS
Method in brief: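 Read-out is an IC50 in µM for hERG inhibition, measured by automated patch-clamp on CHO cells.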

Mus musculus [7] = assay: Antipsychotic activity in PCP-induced hyperactivity C57BL/6J mouse model assessed as reduction in PCP-induced hyper-locomotion at 10 to 20 mg/kg, ip preincubated for 15 mins followed by PCP addition measured after 60 mins; format: functional, organism-based; method in brief: as §1
5-HT2A receptor [8] = molecular target: 5-HT2A receptor (Homo sapiens, UniProt P28223); assay: Agonist activity at human 5-HT2A receptor expressed in Flp-IN HEK293 cells assessed as induction of calcium flux measured every second for 5 mins by Fluo-4 dye based FLIPR assay relative to serotonin; format: cell-based; conditions: Flp-IN HEK293 cells expressing human 5-HT2A receptor
Chain of 5-HT2A receptor (Homo sapiens, UniProt P28223) (P28223 whole entry): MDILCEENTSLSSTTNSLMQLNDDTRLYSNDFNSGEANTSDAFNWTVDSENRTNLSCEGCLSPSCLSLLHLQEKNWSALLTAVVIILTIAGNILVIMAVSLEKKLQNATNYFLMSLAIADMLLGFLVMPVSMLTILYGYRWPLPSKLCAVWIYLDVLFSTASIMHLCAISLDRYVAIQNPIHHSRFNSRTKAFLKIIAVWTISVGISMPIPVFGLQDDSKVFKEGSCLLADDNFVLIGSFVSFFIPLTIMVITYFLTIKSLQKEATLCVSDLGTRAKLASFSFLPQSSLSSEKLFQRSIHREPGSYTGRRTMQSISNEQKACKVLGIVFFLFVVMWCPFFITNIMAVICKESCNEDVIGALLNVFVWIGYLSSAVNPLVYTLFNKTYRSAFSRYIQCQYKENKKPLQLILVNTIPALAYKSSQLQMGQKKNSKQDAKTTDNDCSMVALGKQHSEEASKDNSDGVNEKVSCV

[9] = molecular target: T2, 5-hydroxytryptamine receptor 2B (Homo sapiens, UniProt P41595); assay: Displacement of [3H]-LSD from human 5-HT2B receptor expressed in HEKT cells after 90 mins by scintillation counting method; format: cell-based
T2 sequence (P41595 whole entry): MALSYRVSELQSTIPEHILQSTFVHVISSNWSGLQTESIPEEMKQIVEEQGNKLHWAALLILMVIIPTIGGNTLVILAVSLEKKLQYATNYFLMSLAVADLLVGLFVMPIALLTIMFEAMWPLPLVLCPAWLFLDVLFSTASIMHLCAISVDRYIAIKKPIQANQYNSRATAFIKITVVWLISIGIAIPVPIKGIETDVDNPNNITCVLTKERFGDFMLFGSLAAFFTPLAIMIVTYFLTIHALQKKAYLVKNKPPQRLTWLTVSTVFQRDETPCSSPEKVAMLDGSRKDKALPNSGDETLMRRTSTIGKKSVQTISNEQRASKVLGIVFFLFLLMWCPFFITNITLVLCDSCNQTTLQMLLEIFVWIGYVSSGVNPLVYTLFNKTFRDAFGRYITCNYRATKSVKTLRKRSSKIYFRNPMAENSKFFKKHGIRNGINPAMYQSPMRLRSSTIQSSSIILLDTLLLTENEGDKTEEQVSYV

CYP2C9 = CYP2C9 (Homo sapiens, UniProt P11712); assay: in vitro; conditions: liver microsomes, probe tolbutamide
Chain of CYP2C9 (P11712 whole entry, the tested form may be a part, canonical isoform): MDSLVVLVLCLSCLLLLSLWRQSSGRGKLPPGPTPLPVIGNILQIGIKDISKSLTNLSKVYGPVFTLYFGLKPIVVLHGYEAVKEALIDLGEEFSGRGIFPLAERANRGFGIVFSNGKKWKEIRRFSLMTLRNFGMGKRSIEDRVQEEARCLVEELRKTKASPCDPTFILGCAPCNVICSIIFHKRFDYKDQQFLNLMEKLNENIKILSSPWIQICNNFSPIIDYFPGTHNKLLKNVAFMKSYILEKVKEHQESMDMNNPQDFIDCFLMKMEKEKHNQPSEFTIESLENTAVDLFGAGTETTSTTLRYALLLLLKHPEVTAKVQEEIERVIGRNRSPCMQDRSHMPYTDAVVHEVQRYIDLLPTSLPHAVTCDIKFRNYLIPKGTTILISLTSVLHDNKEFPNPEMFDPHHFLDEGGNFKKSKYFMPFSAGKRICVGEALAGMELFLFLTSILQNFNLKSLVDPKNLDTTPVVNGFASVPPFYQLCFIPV

[10] = molecular target: T3, 5-hydroxytryptamine receptor 2C (Homo sapiens) (UniProt P28335); assay: Agonist activity at tTA containing TEV cleavage site-fused 5-HT2C-INI receptor isoform (unknown origin) expressed in TEV-fused beta-arrestin2 expressing HEK cells assessed as induction of beta-arrestin2 recruitment after 20 hrs by Tango assay relative to serotonin; format: cell-based
T3 sequence (whole entry): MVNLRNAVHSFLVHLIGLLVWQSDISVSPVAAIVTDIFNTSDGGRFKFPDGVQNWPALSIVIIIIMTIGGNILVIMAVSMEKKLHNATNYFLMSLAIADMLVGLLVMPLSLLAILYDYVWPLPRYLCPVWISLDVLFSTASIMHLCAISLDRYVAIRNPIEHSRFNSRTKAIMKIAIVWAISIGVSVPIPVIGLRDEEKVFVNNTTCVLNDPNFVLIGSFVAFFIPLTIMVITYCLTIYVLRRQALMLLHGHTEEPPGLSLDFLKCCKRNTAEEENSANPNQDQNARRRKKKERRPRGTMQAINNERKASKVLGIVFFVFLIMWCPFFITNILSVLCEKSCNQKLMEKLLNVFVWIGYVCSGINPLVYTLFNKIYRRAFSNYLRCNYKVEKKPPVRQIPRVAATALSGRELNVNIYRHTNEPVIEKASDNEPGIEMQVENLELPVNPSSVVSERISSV
Method in brief: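 HTLA cells (HEK cells with TEV-fused β-arrestin-2 and tTA-driven luciferase) transfected with tTA-fused 5-HT2C-INI receptor carrying a TEV site. Luminescence read after 20 min lysis at room temperature. Normalized to % 5-HT and fitted sigmoidally. NA means no activity up to 10 μM. Mean of n = 3.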

[11] = molecular target: T3, 5-hydroxytryptamine receptor 2C (Homo sapiens); assay: Agonist activity at human 5-HT2C-INI receptor isoform expressed in Flp-IN HEK293 cells assessed as induction of Gq-mediated calcium flux measured every second for 5 mins by Fluo-4 dye based FLIPR assay relative to serotonin; format: functional, cell-based
Mus musculus [12] = assay: Antipsychotic activity in AMPH-induced hyperactivity C57BL/6J mouse model assessed as reduction in amphetamine-induced hyper-locomotion at 20 mg/kg, ip preincubated for 15 mins followed by AMPH addition measured after 90 mins; format: functional, organism-based
Mus musculus [13] = assay: Toxicity in C57BL/6J mouse assessed as reduction in baseline locomotive activity at 10 to 20 mg/kg, ip after 15 mins; format: organism-based; conditions: in vivo
Mus musculus [14] = assay: Antipsychotic activity in AMPH-induced hyperactivity C57BL/6J mouse model assessed as reduction in amphetamine-induced hyper-locomotion at 10 mg/kg, ip preincubated for 15 mins followed by AMPH addition measured after 90 mins; format: functional, organism-based
CYP3A4 = CYP3A4 (Homo sapiens, UniProt P08684); assay: in vitro; conditions: liver microsomes, probe midazolam
Chain of CYP3A4 (P08684 whole entry): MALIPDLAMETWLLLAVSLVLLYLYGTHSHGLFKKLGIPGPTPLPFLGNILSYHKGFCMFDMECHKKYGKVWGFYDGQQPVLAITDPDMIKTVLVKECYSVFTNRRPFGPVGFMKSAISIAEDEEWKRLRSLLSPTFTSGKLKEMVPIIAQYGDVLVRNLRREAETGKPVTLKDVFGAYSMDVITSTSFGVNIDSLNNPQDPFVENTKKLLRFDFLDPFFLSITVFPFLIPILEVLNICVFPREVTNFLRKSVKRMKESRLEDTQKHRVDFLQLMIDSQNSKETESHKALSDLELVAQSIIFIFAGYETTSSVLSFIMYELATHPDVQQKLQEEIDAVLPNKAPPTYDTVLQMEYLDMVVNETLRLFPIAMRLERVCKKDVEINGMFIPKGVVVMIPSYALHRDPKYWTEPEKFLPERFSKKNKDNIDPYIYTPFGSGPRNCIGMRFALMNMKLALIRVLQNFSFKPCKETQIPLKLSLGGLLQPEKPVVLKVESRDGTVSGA

[15] = molecular target: T2, 5-hydroxytryptamine receptor 2B; assay: Agonist activity at human 5-HT2B receptor expressed in Flp-IN HEK293 cells assessed as induction of calcium flux up to 10 uM measured every second for 5 mins by Fluo-4 dye based FLIPR assay; format: cell-based; conditions: hek293, 5 min
CYP1A2 = molecular target: T4, CYP1A2 (Homo sapiens, UniProt P05177); assay: in vitro; conditions: liver microsomes, probe phenacetin
T4 sequence (P05177 whole entry): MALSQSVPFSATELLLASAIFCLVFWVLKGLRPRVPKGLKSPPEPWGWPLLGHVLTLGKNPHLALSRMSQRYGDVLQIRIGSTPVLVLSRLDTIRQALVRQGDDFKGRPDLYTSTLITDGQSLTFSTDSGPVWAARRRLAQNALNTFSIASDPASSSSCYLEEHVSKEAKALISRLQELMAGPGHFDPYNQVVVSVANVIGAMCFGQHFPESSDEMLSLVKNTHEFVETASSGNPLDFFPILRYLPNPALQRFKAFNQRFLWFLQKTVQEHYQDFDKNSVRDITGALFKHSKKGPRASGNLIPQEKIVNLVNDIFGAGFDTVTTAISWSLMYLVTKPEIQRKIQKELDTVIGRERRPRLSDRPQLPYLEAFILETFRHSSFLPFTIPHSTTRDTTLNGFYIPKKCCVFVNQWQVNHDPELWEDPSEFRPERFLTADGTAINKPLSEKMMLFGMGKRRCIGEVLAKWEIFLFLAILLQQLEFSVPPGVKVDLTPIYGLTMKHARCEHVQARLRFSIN

## C[C@H]1CNCCc2ccc(Cl)cc21 [LORCASERIN]
Mus musculus [1]
  Activity: inactive
Mus musculus [2]
  Activity: Toxic
Mus musculus [3]
  Activity: Active

## COc1cc(CC(C)N)c(OC)cc1I (centres undefined)
5-HT2A receptor [4]
  Emax: 46%
[5]
  EC50: 0.178 µM

## COc1ccccc1CNC[C@H]1C[C@@H]1c1cc(F)ccc1OC.Cl
CYP2D6
  inhibition at 10 µM: 68.9%
[6]
  IC50: 1.4 µM
Mus musculus [7]
  Activity: inactive
5-HT2A receptor [8]
  Emax at 5 min: 63%
[9]
  Ki: 0.411 µM
CYP2C9
  inhibition at 10 µM: 9.3%
[10]
  Emax: 43%
[11]
  Emax: 92%
Mus musculus [12]
  Activity: Active
Mus musculus [13]
  Activity: Non-Toxic
Mus musculus [14]
  Activity: inactive
CYP3A4
  inhibition at 10 µM: 85.6%
[15]
  Activity: Not Active
CYP1A2
  inhibition at 10 µM: 20.5%
